In ChEMBL document CHEMBL1153955, “Indolylarylsulfones bearing natural and unnatural amino acids. Discovery of potent inhibitors of HIV-1 non-nucleoside wild type and resistant mutant strains reverse transcriptase and coxsackie B4 virus” (J Med Chem, 2009):

How the values were obtained:
[1] = test system: Respiratory syncytial virus; assay: Antiviral activity against RSV Long in human HeLa cells assessed as protection against virus-induced cytopathicity; assay type: functional, organism-based
Outline: (§1)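 Confluent cell monolayers inoculated with 100 CCID₅₀ virus. After 1-2 h adsorption, residual virus removed and cultures incubated with varying compound concentrations. Cytopathicity scored once it reached completion in untreated infected controls. EC₅₀ = dose reducing virus-induced cytopathogenicity by 50%.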

[2] = test system: Influenza A virus H3N2; assay: Antiviral activity against influenza H3N2 virus in MDCK cells assessed as reduction of virus-induced cytopathicity by visual cytopathic effect scoring method; assay type: functional, organism-based
[3] = test system: Coxsackievirus B4; assay: Antiviral activity against Coxsackievirus B4 in african green monkey Vero cells assessed as protection against virus-induced cytopathicity; assay type: functional, organism-based; settings: Enterovirus B; outline: as §1
[4] = test system: Vaccinia virus; assay: Antiviral activity against Vaccinia virus Lederle in human HEL cells assessed as protection against virus-induced cytopathicity; assay type: functional, organism-based; settings: Orthopoxvirus vaccinia
[5] = target: Human immunodeficiency virus type 1 reverse transcriptase (Human immunodeficiency virus 1, UniProt Q72547, K103N); assay: Inhibition of HIV1 reverse transcriptase p66/p51 K103N mutant; settings: read-out: IC50
Outline: (§2)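 Substrate was 0.5 µg poly(rA)/oligo(dT) 10:1 (0.3 µM 3′-OH ends) with 10 µM [³H]dTTP, at 37 °C. Acid-precipitable radioactivity was counted on GF/C filters after TCA washes.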

[6] = Cytotoxicity against MDCK cells by MTS assay; assay type: cell-based, Canis lupus familiaris; settings: dog
[7] = test system: L1210; assay: Antiproliferative activity against mouse L1210 cells after 2 days; assay type: cell-based; settings: L1210, 48 h
Outline: (§3)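 Cells seeded at 5 × 10⁴ to 7.5 × 10⁴ cells/200 µL with or without serial compound dilutions; incubated at 37 °C for 2 days (L1210) or 3 days (Molt4/C8, CEM). Cell numbers counted with a Coulter counter. CC₅₀ = concentration reducing proliferation by 50% versus untreated controls, read from plots of cell number (% of control) against concentration. Means of at least two independent experiments.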

[8] = target: Human immunodeficiency virus type 1 reverse transcriptase (Human immunodeficiency virus 1, UniProt Q72547, L100I); assay: Inhibition of HIV1 reverse transcriptase p66/p51 L100I mutant; settings: read-out: IC50; outline: as §2
[9] = test system: Influenza B virus; assay: Antiviral activity against influenza B virus in MDCK cells assessed as reduction of virus-induced cytopathicity by MTS method; assay type: functional, organism-based
[10] = Cytotoxicity against african green monkey Vero cells assessed as drug level causing microscopically detectable alteration of normal cell morphology after 3 days; assay type: cell-based; settings: chlorocebus sabaeus
Outline: (§4)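 Serial compound dilutions added to confluent HeLa or Vero monolayers. MCC = minimum concentration causing microscopically detectable alteration of cell morphology after 3 days of incubation.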

[11] = test system: CCRF-CEM; assay: Antiproliferative activity against human CEM cells after 3 days; assay type: cell-based; settings: 72 h; outline: as §3
[12] = test system: Vesicular stomatitis virus; assay: Antiviral activity against VSV in human HEL cells assessed as protection against virus-induced cytopathicity; assay type: functional, organism-based
[13] = test system: Human immunodeficiency virus 1; assay: Antiviral activity against HIV1 3B in human CEM cells assessed as protection against virus-induced cytopathicity after 4 days; assay type: functional, organism-based; settings: Human immunodeficiency virus 1, 3B, CCRF-CEM, 96 h
Outline: (§5)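 CEM cells (~3 × 10⁵ cells/mL) infected with ~100 CCID₅₀ per mL of HIV-1 (IIIB) or HIV-2 (ROD), then seeded into wells containing compound dilutions. After 4 days at 37 °C, syncytium (giant cell) formation was examined microscopically. EC₅₀ = concentration protecting CEM cells from HIV cytopathicity by 50%.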

[14] = Cytotoxicity against human HEL cells assessed as drug level causing microscopically detectable alteration of normal cell morphology after 3 days; assay type: cell-based
[15] = Cytotoxicity against MDCK cells assessed as drug level causing microscopically detectable alteration of normal cell morphology; assay type: cell-based, Canis lupus familiaris; settings: dog
[16] = test system: Influenza B virus; assay: Antiviral activity against influenza B virus in MDCK cells assessed as reduction of virus-induced cytopathicity by visual cytopathic effect scoring method; assay type: functional, organism-based
[17] = test system: Human immunodeficiency virus 2; assay: Antiviral activity against HIV2 ROD in human CEM cells assessed as protection against virus-induced cytopathicity after 4 days; assay type: functional, organism-based; settings: Human immunodeficiency virus 2, ROD, CCRF-CEM, 96 h; outline: as §5
[18] = test system: Human alphaherpesvirus 1; assay: Antiviral activity against thymidine kinase deficient and acyclovir resistant HSV1 KOS in human HEL cells assessed as protection against virus-induced cytopathicity; assay type: functional, organism-based; settings: Human alphaherpesvirus 1, KOS
[19] = target: Human immunodeficiency virus type 1 reverse transcriptase (Human immunodeficiency virus 1, UniProt Q72547, Y181I); assay: Inhibition of HIV1 reverse transcriptase p66/p51 Y181I mutant; settings: read-out: IC50; outline: as §2
[20] = test system: Mammalian orthoreovirus 1; assay: Antiviral activity against Reovirus 1 in african green monkey Vero cells assessed as protection against virus-induced cytopathicity; assay type: functional, organism-based; settings: Mammalian orthoreovirus 1, Vero; outline: as §1
[21] = test system: Human alphaherpesvirus 2; assay: Antiviral activity against HSV2 G in human HEL cells assessed as protection against virus-induced cytopathicity; assay type: functional, organism-based; settings: Human alphaherpesvirus 2, strain G; outline: as §1
[22] = test system: Influenza A virus H3N2; assay: Antiviral activity against influenza H3N2 virus in MDCK cells assessed as reduction of virus-induced cytopathicity by MTS method; assay type: functional, organism-based
[23] = test system: Feline coronavirus; assay: Antiviral activity against Feline coronavirus in feline […] cells assessed as inhibition of virus-induced cytopathicity; assay type: functional, organism-based; settings: Alphacoronavirus 1
[24] = Antiproliferative activity against human Molt4/C8 cells after 3 days; assay type: cell-based; settings: MOLT-4, 72 h; outline: as §3
[25] = test system: Felid alphaherpesvirus 1; assay: Antiviral activity against Feline herpesvirus in feline […] cells assessed as inhibition of virus-induced cytopathicity; assay type: functional, organism-based
[26] = test system: Punta Toro virus; assay: Antiviral activity against Punta Toro virus in african green monkey Vero cells assessed as protection against virus-induced cytopathicity; assay type: functional, organism-based; outline: as §1
[27] = test system: Sindbis virus; assay: Antiviral activity against Sindbis virus in african green monkey Vero cells assessed as protection against virus-induced cytopathicity; assay type: functional, organism-based; outline: as §1
[28] = target: Human immunodeficiency virus type 1 reverse transcriptase (Human immunodeficiency virus 1, UniProt Q72547); assay: Inhibition of HIV1 reverse transcriptase p66/p51; settings: read-out: IC50
[29] = test system: Vesicular stomatitis virus; assay: Antiviral activity against VSV in human HeLa cells assessed as protection against virus-induced cytopathicity; assay type: functional, organism-based
[30] = test system: Human alphaherpesvirus 1; assay: Antiviral activity against HSV1 KOS in human HEL cells assessed as protection against virus-induced cytopathicity; assay type: functional, organism-based; settings: Human alphaherpesvirus 1, KOS
[31] = test system: Influenza A virus; assay: Antiviral activity against influenza H1N1 virus in MDCK cells assessed as reduction of virus-induced cytopathicity by visual cytopathic effect scoring method; assay type: functional, organism-based
[32] = Cytotoxicity against feline CRFK cells by MTS assay; assay type: cell-based, Felis catus; settings: cat
[33] = test system: Human respirovirus 3; assay: Antiviral activity against Parainfluenza virus type 3 in african green monkey Vero cells assessed as protection against virus-induced cytopathicity; assay type: functional, organism-based; settings: Human respirovirus 3, Vero; outline: as §1
[34] = Cytotoxicity against human HeLa cells assessed as drug level causing microscopically detectable alteration of normal cell morphology after 3 days; assay type: cell-based; outline: as §4
[35] = test system: Influenza A virus; assay: Antiviral activity against influenza H1N1 virus in MDCK cells assessed as reduction of virus-induced cytopathicity by MTS method; assay type: functional, organism-based; settings: Influenza A virus, H1N1, MDCK
[36] = test system: Coxsackievirus B4; assay: Antiviral activity against Coxsackievirus B4 in human HeLa cells assessed as protection against virus-induced cytopathicity; assay type: functional, organism-based; settings: Enterovirus B; outline: as §1

Row | SMILES | EC50 [1] | EC50 [2] | EC50 [3] | EC50 [4] | IC50 [5] | CC50 [6] | IC50 [7] | IC50 [8] | EC50 [9] | MCC at 72 h [10] | IC50 [11] | EC50 [12] | EC50 [13] | MCC at 72 h [14] | MCC [15] | EC50 [16] | EC50 [17] | EC50 [18] | IC50 [19] | EC50 [20] | also measured
1 | Cc1cc(C)cc(S(=O)(=O)c2c(C(N)=O)[nH]c3ccc(Cl)c(F)c23)c1 | > 100 µM | > 4 µM | 100 µM | > 20 µM | 0.006 µM | 40.6 µM | 46 µM | 0.002 µM | > 4 µM | > 100 µM | > 28 µM | > 20 µM | 0.001 µM | > 100 µM | 20 µM | > 4 µM | > 10 µM | > 20 µM | 0.029 µM | > 100 µM | EC50 [21]: > 20 µM; EC50 [22]: > 4 µM; EC50 [23]: > 100 µM; IC50 [24]: 14 µM; EC50 [25]: > 100 µM; EC50 [26]: > 100 µM; EC50 [27]: > 100 µM; IC50 [28]: 0.003 µM; EC50 [29]: > 100 µM; EC50 [30]: > 20 µM; EC50 [31]: > 4 µM; CC50 [32]: > 100 µM; EC50 [33]: > 100 µM; MCC at 72 h [34]: > 100 µM; EC50 [35]: > 4 µM; EC50 [36]: 27 µM
2 | Cc1cc(C)cc(S(=O)(=O)c2c(C(=O)NCCS(N)(=O)=O)[nH]c3ccc([N+](=O)[O-])cc23)c1 | 20 µM | > 4 µM | > 20 µM | > 4 µM | 0.787 µM | 32.7 µM | 408 µM | 0.388 µM | > 4 µM | 100 µM | 200 µM | > 4 µM | 0.0027 µM | 20 µM | 20 µM | > 4 µM | > 10 µM | > 4 µM | > 40 µM | > 20 µM | EC50 [21]: > 4 µM; EC50 [22]: > 4 µM; EC50 [23]: > 100 µM; IC50 [24]: 244 µM; EC50 [25]: > 100 µM; EC50 [26]: > 20 µM; EC50 [27]: > 20 µM; IC50 [28]: 0.061 µM; EC50 [29]: ≥ 100 µM; EC50 [30]: > 4 µM; EC50 [31]: > 4 µM; CC50 [32]: > 100 µM; EC50 [33]: > 20 µM; MCC at 72 h [34]: ≥ 100 µM; EC50 [35]: > 4 µM; EC50 [36]: ≥ 20 µM
3 | Cc1cc(C)cc(S(=O)(=O)c2c(C(=O)NC(C)C(N)=O)[nH]c3ccc(Br)cc23)c1 (centres undefined) | 4 µM | > 800 µM | > 4 µM | > 4 µM | 0.509 µM | 1.7 µM | 10 µM | 0.041 µM | > 800 µM | 20 µM | 10 µM | > 4 µM | 0.0019 µM | 20 µM | 4 µM | > 800 µM | > 10 µM | > 4 µM | 1.81 µM | > 4 µM | EC50 [21]: > 4 µM; EC50 [22]: > 800 µM; EC50 [23]: > 4 µM; IC50 [24]: 8.7 µM; EC50 [25]: > 4 µM; EC50 [26]: > 4 µM; EC50 [27]: > 4 µM; IC50 [28]: 0.016 µM; EC50 [29]: > 4 µM; EC50 [30]: > 4 µM; EC50 [31]: > 800 µM; CC50 [32]: 9.2 µM; EC50 [33]: > 4 µM; MCC at 72 h [34]: 20 µM; EC50 [35]: > 800 µM; EC50 [36]: 2 µM
4 | Cc1cc(C)cc(S(=O)(=O)c2c(C(=O)NCCC(N)=O)[nH]c3ccc([N+](=O)[O-])cc23)c1 | > 100 µM | > 20 µM | > 100 µM | > 20 µM | 0.474 µM | > 100 µM | > 500 µM | 0.204 µM | > 20 µM | > 100 µM | ≥ 500 µM | > 20 µM | 0.0016 µM | ≥ 20 µM | 100 µM | > 20 µM | > 10 µM | > 20 µM | 5.53 µM | > 100 µM | EC50 [21]: > 20 µM; EC50 [22]: > 20 µM; EC50 [23]: > 100 µM; IC50 [24]: > 500 µM; EC50 [25]: > 100 µM; EC50 [26]: > 100 µM; EC50 [27]: > 100 µM; IC50 [28]: 0.027 µM; EC50 [29]: > 100 µM; EC50 [30]: > 20 µM; EC50 [31]: > 20 µM; CC50 [32]: > 100 µM; EC50 [33]: > 100 µM; MCC at 72 h [34]: > 100 µM; EC50 [35]: > 20 µM; EC50 [36]: > 100 µM
